The results in this text go back to ChEMBL document CHEMBL2321699, “Discovery of O-Alkylamino Tethered Niclosamide Derivatives as Potent and Orally Bioavailable Anticancer Agents” (ACS Med Chem Lett, 2013).

Converted amounts (≈) assume the structure as drawn. The source made the active and inactive calls. The calls are words filed in the database; no cut-off is given here.

Data set [1] concerns MCF7. Kind of data set: Cytotoxicity against human ER positive MCF7 cells after 72 hrs by MTS assay. In kind it is functional, cell-based. Particulars: MCF7, 72 h. An outline of the steps: (§1)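 Cell proliferation of MCF-7, MDA-MB-231, AsPC1 and Panc-1 measured by MTS assay; IC50 in μM.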
In general terms: Formazan colour is commonly taken as a measure of viable cells.

The test system of data set [2] is MDA-MB-231. Kind of data set: Cytotoxicity against human ER negative MDA-MB-231 cells after 72 hrs by MTS assay. In kind it is functional, cell-based. The conditions noted are these: MDA-MB-231, 72 h. An outline of the steps: as §1
For data set [3], the system named is PANC-1. Kind of data set: Cytotoxicity against human PANC1 cells after 72 hrs by MTS assay. In kind it is functional, cell-based. Particulars: PANC-1, 72 h. The procedure, abridged:
as §1

The test system of data set [4] is ASPC1. Kind of data set: Cytotoxicity against human AsPC1 cells after 72 hrs by MTS assay. In kind it is functional, cell-based. The conditions noted are these: ASPC1, 72 h. The procedure, abridged: as §1
A short description of data set [5]: Solubility of the compound in water. In kind it is physicochemical.
The subject of data set [6] is MDA-MB-231. As to the kind of experiment: Induction of morphological changes in human ER negative MDA-MB-231 cells at 1 to 10 uM after 48 hrs by light microscopic analysis. It is filed as functional, cell-based. The procedure, abridged:
(§2)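 MDA-MB-231 cells treated 48 h at 1, 5 and 10 μM; cell morphology, growth and apoptotic features examined under light microscopy.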

In data set [7] the test system is MDA-MB-231. As to the kind of experiment: Induction of apoptosis in human ER negative MDA-MB-231 cells at 1 to 10 uM after 48 hrs by light microscopic analysis. It is filed as functional, cell-based. An outline of the steps: as §2
In data set [8] the test system is MDA-MB-231. Kind of data set: Antiproliferative activity against human ER negative MDA-MB-231 cells at 1 to 10 uM after 48 hrs by light microscopic analysis. In kind it is functional, cell-based. An outline of the steps: as §2
Data set [9] concerns MDA-MB-231. As to the kind of experiment: Antitumor activity against human ER negative MDA-MB-231 cells xenografted in nude mouse assessed as inhibition of tumor growth at 25 mg/kg, po qd for 5 days. It is filed as functional, organism-based. Also noted: dose 25 mg/kg. The procedure, abridged:
(§3)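 MDA-MB-231 xenografts in mice; tumor growth followed after intraperitoneal or oral dosing, doses as listed per line.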
A general note: Xenograft models place foreign cells or tissue in a host animal.

The subject of data set [10] is MDA-MB-231. Kind of data set: Antitumor activity against human ER negative MDA-MB-231 cells xenografted in nude mouse assessed as inhibition of tumor growth at 7.5 mg/kg, ip qd for 5 days. It is filed as functional, organism-based. Details: dose 7.5 mg/kg. An outline of the steps: as §3
Data set [11] concerns MDA-MB-231. As to the kind of experiment: Induction of apoptosis in human ER negative MDA-MB-231 cells assessed as cleavage of caspase-3 after 48 hrs. In kind it is functional, cell-based.
In data set [12] the test system is MDA-MB-231. Kind of data set: Induction of apoptosis in human ER negative MDA-MB-231 cells using annexin-V staining at 1 to 10 uM after 48 hrs by flow cytometry. In kind it is functional, cell-based. An outline of the steps:
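Apoptosis in MDA-MB-231 cells measured by annexin V staining with flow cytometry across a dose range.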
For orientation: A flow cytometer gives signals particle by particle.

Data set [13] concerns MDA-MB-231. Kind of data set: Induction of apoptosis in human ER negative MDA-MB-231 cells assessed as down regulation of cycline D1 at 1 to 10 uM after 48 hrs. It is filed as functional, cell-based.
In data set [14] the test system is MDA-MB-231. Kind of data set: Induction of apoptosis in human ER negative MDA-MB-231 cells assessed as cleavage of caspase-3 at 1 to 10 uM after 48 hrs. In kind it is functional, cell-based.
The subject of data set [15] is MDA-MB-231. Kind of data set: Antiproliferative activity against human ER negative MDA-MB-231 cells at 10 to 20 uM after 24 hrs by MTT assay. It is filed as functional, cell-based. The procedure, abridged: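 MDA-MB-231 cells exposed 24 h; proliferation read by MTT assay.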
For data set [16], the target named is Signal transducer and activator of transcription 3 (Homo sapiens) (UniProt P40763). As to the kind of experiment: Inhibition of STAT3 promoter activity in human ER negative MDA-MB-231 cells after 24 hrs by dual luciferase reporter assay. In kind it is cell-based. An outline of the steps: (§4)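 MDA-MB-231 cells pretreated 24 h at various concentrations, then transiently transfected with pSTAT3-Luc vector; STAT3 promoter activity by dual luciferase reporter assay, expressed relative to control.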

The target is the same in data set [17]. As to the kind of experiment: Inhibition of STAT3 promoter activity in human ER negative MDA-MB-231 cells at 20 uM after 24 hrs by dual luciferase reporter assay. It is filed as cell-based. The procedure, abridged:
as §4

For data set [18] the target is unchanged. As to the kind of experiment: Inhibition of STAT3 promoter activity in human ER negative MDA-MB-231 cells at 10 uM after 24 hrs by dual luciferase reporter assay. It is filed as cell-based. The procedure, abridged: as §4
For data set [19] the target is unchanged. As to the kind of experiment: Inhibition of STAT3 in human ER negative MDA-MB-231 cells assessed as reduction of total STAT3 level at 1 to 10 uM after 24 hrs by Western blot analysis. In kind it is cell-based. An outline of the steps:
(§5)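 MDA-MB-231 cells treated with a series of doses for 24 h; total STAT3 and Tyr-705-phosphorylated STAT3 detected by Western blot.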

Data set [20] shares this target. Kind of data set: Inhibition of STAT3 in human ER negative MDA-MB-231 cells assessed as reduction of phosphorylated STAT3 at Tyr-705 level at 1 to 10 uM after 24 hrs by Western blot analysis. It is filed as cell-based. The procedure, abridged:
as §5

For data set [21], the system named is MDA-MB-231. As to the kind of experiment: Antitumor activity against human ER negative MDA-MB-231 cells xenografted in nude mouse assessed as inhibition of tumor growth at 75 mg/kg, po qd for 5 days. It is filed as functional, organism-based. Details: dose 75 mg/kg. An outline of the steps:
as §3

The subject of data set [22] is MDA-MB-231. Kind of data set: Antitumor activity against human ER negative MDA-MB-231 cells xenografted in nude mouse assessed as inhibition of tumor growth at 12.5 mg/kg, ip qd for 5 days. It is filed as functional, organism-based. Also noted: dose 12.5 mg/kg. An outline of the steps: as §3

Sequence of Signal transducer and activator of transcription 3 (Homo sapiens) (P40763 whole entry): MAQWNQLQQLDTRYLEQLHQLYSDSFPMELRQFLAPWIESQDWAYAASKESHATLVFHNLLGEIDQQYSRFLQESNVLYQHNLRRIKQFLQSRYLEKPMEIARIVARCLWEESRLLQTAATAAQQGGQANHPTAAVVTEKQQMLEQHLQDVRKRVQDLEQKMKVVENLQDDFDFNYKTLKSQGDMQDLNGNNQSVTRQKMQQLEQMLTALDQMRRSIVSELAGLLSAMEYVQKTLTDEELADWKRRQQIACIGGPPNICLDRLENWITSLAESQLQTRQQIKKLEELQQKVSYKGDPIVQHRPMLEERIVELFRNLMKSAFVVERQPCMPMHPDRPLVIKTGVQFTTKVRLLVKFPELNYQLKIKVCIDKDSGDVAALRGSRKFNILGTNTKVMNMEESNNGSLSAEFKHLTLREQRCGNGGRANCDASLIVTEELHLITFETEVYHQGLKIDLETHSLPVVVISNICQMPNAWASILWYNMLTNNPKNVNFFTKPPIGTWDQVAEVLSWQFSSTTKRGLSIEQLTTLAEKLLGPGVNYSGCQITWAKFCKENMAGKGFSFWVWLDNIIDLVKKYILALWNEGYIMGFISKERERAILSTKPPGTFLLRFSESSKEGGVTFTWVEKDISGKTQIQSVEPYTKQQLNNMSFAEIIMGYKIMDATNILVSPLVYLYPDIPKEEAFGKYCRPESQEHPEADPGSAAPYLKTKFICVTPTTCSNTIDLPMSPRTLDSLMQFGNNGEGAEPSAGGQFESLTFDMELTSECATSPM

Turning to `CC(=O)Nc1ccc(NC(=O)c2cc(Cl)ccc2OC2CCNCC2)c(Cl)c1`, the IC50 (commonly the concentration at which inhibition is half-maximal) in data set [1] was above 10 µM; in [2], 5.87 µM.

Consider `NCCCCCOc1ccc(Cl)cc1C(=O)Nc1ccc([N+](=O)[O-])cc1Cl`, for which the IC50 in data set [3] is 4.67 µM; in [4], 2.08 µM; in data set [1] it was 3.49 µM; in data set [2], 3.1 µM.

As for `O=C(Nc1ccc([N+](=O)[O-])cc1Cl)c1cc(Cl)ccc1OCCN1CCOCC1`, the IC50 in data set [3] is above 10 µM; in [4] it was 72.2 µM; in data set [1], 9.87 µM; in data set [2], 18 µM.

Take `CN1CCC(Oc2ccc(Cl)cc2C(=O)Nc2ccc([N+](=O)[O-])cc2Cl)CC1`: the half-inhibitory concentration (IC50) is above 10 µM in [3], 3.51 µM in data set [4], 4.11 µM in [1] and 2.69 µM in data set [2].

As to `NCCCCOc1ccc(Cl)cc1C(=O)Nc1ccc([N+](=O)[O-])cc1Cl`, the IC50 in data set [3] is above 10 µM; in data set [4], 7.4 µM; in data set [1] it was 3.7 µM; in data set [2], 2.37 µM.

Consider `NCCOCCOc1ccc(Cl)cc1C(=O)Nc1ccc([N+](=O)[O-])cc1Cl`, for which the IC50 in data set [3] was above 10 µM; in [4] it was above 10 µM; in [1], 9.37 µM; in [2], 5.3 µM.

Regarding `O=C(Nc1ccc([N+](=O)[O-])cc1Cl)c1cc(Cl)ccc1OCCN1CCCCC1`, the IC50 in data set [1] and in [2] was above 10 µM each time.

Consider `O=C(Nc1ccc([N+](=O)[O-])cc1Cl)c1cc(Cl)ccc1OCCN1CCNCC1`, for which the results for the IC50 in [1] and in data set [2] were 12.4 µM and 8.7 µM, respectively.

With `CN1CCN(CCOc2ccc(Cl)cc2C(=O)Nc2ccc([N+](=O)[O-])cc2Cl)CC1`, the IC50 in data set [1] and in data set [2] was above 10 µM throughout.

Consider `CN(C)CCOc1ccc(Cl)cc1C(=O)Nc1ccc([N+](=O)[O-])cc1Cl`, for which the IC50 in data set [1] and in [2] was above 10 µM throughout.

As for `Cl.O=C(Nc1ccc([N+](=O)[O-])cc1Cl)c1cc(Cl)ccc1OC1CCNCC1`, in data set [5] (buffer), the solubility – broadly, the concentration that dissolves in the medium under given conditions – amounted to 248 µg/mL.

On to `O=C(Nc1ccc([N+](=O)[O-])cc1Cl)c1cc(Cl)ccc1OC1CCNCC1` [listing 1 of 2 here], for which the result in [6], in data set [7] and in [8] was Active.

Turning to `NCCCOc1ccc(Cl)cc1C(=O)Nc1ccc([N+](=O)[O-])cc1Cl`, the half-maximal inhibitory concentration (IC50) is 3.11 µM in data set [3], 4.2 µM in data set [4], 3.11 µM in data set [1] and 2.61 µM in data set [2].

In the case of `O=C(Nc1ccc([N+](=O)[O-])cc1Cl)c1cc(Cl)ccc1OCCF`, the IC50 in data set [1] and in data set [2] was above 10 µM each time.

In the case of `CS(=O)(=O)Nc1ccc(NC(=O)c2cc(Cl)ccc2OC2CCNCC2)c(Cl)c1`, the IC50 in data set [1] and in [2] was above 10 µM throughout.

`NCCOc1ccc(Cl)cc1C(=O)Nc1ccc([N+](=O)[O-])cc1Cl`: the TGI entry in [9] and in [10] was “Active” each time. In addition, the Activity result in data set [11] was “Dose-dependent effect”. Moreover, the outcome in data set [12], in data set [13], in data set [14], in data set [15], in data set [16] and in [6] was Active. Besides, the outcome in data set [7] and in [8] was Active. The results for the inhibition result in [16], in data set [17] and in data set [18] were “Dose-dependent effect”, 62% and 32%, respectively. The inhibition entry in data set [19] and in [20] was “Active” each time. The IC50 came to 1.08 µM in data set [3], 1.9 µM in data set [4], 0.91 µM in data set [1] and 1.64 µM in data set [2].

Consider `O=C(Nc1ccc([N+](=O)[O-])cc1Cl)c1cc(Cl)ccc1OC1CCNCC1` [listing 2 of 2 here], for which the IC50 came out at 0.54 µM in [3], 2.76 µM in [4], 0.25 µM in [1] and 0.29 µM in [2].

As for `O=C(Nc1ccc([N+](=O)[O-])cc1Cl)c1cc(Cl)ccc1O` [NICLOSAMIDE], the TGI result in data set [21] and in data set [22] was “Active” throughout. The Activity result in data set [11] was “Dose-dependent effect”. For the same compound, the result in [15], in [16], in data set [6], in data set [7] and in data set [8] was Active. For the same compound, the inhibition entry in data set [17], in data set [18], in data set [19] and in data set [20] was “Active” each time. Also, in data set [5] (water, read-out: solubility), the solubility was found to be 0.23 µg/mL (≈ 0.703 µM). Also, the IC50 in data set [3] came out at 1.73 µM; in [4], 1.47 µM; in [1], 1.06 µM; in [2], 0.79 µM.
